Assay results: ChEMBL document CHEMBL1132437, “Synthesis and antimicrobial activity of 4H-4-oxoquinolizine derivatives: consequences of structural modification at the C-8 position” (1999)
Converted amounts (≈) assume the structure as drawn.

Tests used:
Enterococcus faecium = experiment: In vitro antibacterial activity against gram-positive Enterococcus faecium ATCC 8043; type: functional; details: Enterococcus faecium, ATCC 8043; read-out: MIC
Outline: (§1)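 Agar dilution MIC determination following the National Committee for Clinical Laboratory Standards recommendations.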

Escherichia coli [1] = experiment: In vitro antibacterial activity against gram negative Escherichia coli KNK 437; type: functional; details: Escherichia coli; read-out: MIC; outline: as §1
Pseudomonas aeruginosa [2] = experiment: In vivo efficacy against Pseudomonas aeruginosa 5007 in mouse protection test after subcutaneous administration; type: functional; details: Pseudomonas aeruginosa, sc; read-out: ED50
Outline: (§2)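 Mouse protection model: mice infected intravenously with 100-fold LD50 of the organism. Compound given by subcutaneous injection or oral gavage at 1 and 5 h after infection, over a dose range. Deaths tracked for 7 days post-inoculation. ED50 is the dose giving 50% survival of treated mice over the trial.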

Staphylococcus aureus [3] = experiment: In vivo efficacy against Staphylococcus aureus NCTC 10649M in mouse protection test after p.o. administration.; type: functional; details: Staphylococcus aureus, po; read-out: ED50; outline: as §2
Staphylococcus aureus [4] = experiment: In vivo efficacy against Staphylococcus aureus NCTC 10649M in mouse; type: functional; details: Staphylococcus aureus; read-out: ED50; outline: as §2
Mus musculus [5] = experiment: In vivo efficacy against Streptococcus pneumoniae ATCC 6303 in mouse protection test after administration by oral gavage; type: functional; outline: as §2
Streptococcus pneumoniae = experiment: In vivo efficacy against Streptococcus pneumoniae ATCC 6303 in mouse protection test after s.c. administration.; type: functional; details: Streptococcus pneumoniae, sc; read-out: ED50; outline: as §2
Escherichia coli [6] = experiment: In vivo efficacy against Escherichia coli JUHL in mouse protection test after p.o. administration.; type: functional; details: Escherichia coli, po; read-out: ED50; outline: as §2
Escherichia coli [7] = experiment: In vivo efficacy against Escherichia coli JUHL in mouse protection test after subcutaneous administration; type: functional; details: Escherichia coli, sc; read-out: ED50; outline: as §2
Pseudomonas aeruginosa [8] = experiment: In vivo efficacy against Pseudomonas aeruginosa 5007 in mouse protection test after administration by oral gavage; type: functional; details: Pseudomonas aeruginosa, po; read-out: ED50; outline: as §2
Pseudomonas aeruginosa [9] = experiment: In vitro antibacterial activity against Gram-negative Pseudomonas aeruginosa 5007; type: functional; details: Pseudomonas aeruginosa; read-out: MIC; outline: as §1
Pseudomonas aeruginosa [10] = experiment: In vitro antibacterial activity against gram negative P. aeruginosa DPHP 5263; type: functional; details: Pseudomonas aeruginosa, DPHP 5263; read-out: MIC; outline: as §1
Burkholderia cepacia = experiment: In vitro antibacterial activity against gram negative Pseudomonas cepacia 2961; type: functional; details: Burkholderia cepacia; read-out: MIC; outline: as §1
Staphylococcus aureus [11] = experiment: In vitro antibacterial activity against gram-positive Staphylococcus aureus 1775; type: functional; details: Staphylococcus aureus; read-out: MIC; outline: as §1
Staphylococcus aureus [12] = experiment: In vitro antibacterial activity against gram-positive Staphylococcus aureus NCTC 10649M; type: functional; details: Staphylococcus aureus, NCTC 10649; read-out: MIC; outline: as §1
Streptococcus pyogenes = experiment: In vitro antibacterial activity against gram positive Streptococcus pyogenes 930; type: functional; details: Streptococcus pyogenes; read-out: MIC; outline: as §1
Mus musculus [13] = experiment: In vivo efficacy against Staphylococcus aureus NCTC 10649M in mouse protection test
Mus musculus [14] = experiment: InIn vivo efficacy against Escherichia coli JUHL in mouse protection test after administration by oral gavage; type: functional; outline: as §2

Structure (SMILES)	MIC (Enterococcus faecium)	MIC (Escherichia coli [1])	ED50 (Pseudomonas aeruginosa [2])	ED50 (Staphylococcus aureus [3])	ED50 (Staphylococcus aureus [4])	ED50 (Mus musculus [5])	ED50 (Streptococcus pneumoniae)	ED50 (Escherichia coli [6])	ED50 (Escherichia coli [7])	ED50 (Pseudomonas aeruginosa [8])	MIC (Pseudomonas aeruginosa [9])	MIC (Pseudomonas aeruginosa [10])	MIC (Burkholderia cepacia)	MIC (Staphylococcus aureus [11])	MIC (Staphylococcus aureus [12])	MIC (Streptococcus pyogenes)	ED50 (Mus musculus [13])	ED50 (Mus musculus [14])
Cc1c(N2C[C@H](C3CC3)[C@@H](N)C2)c(F)cn2c(=O)c(C(=O)O)cc(C3CC3)c12	0.1 µg/mL (≈ 0.259 µM)	0.2 µg/mL (≈ 0.519 µM)	> 32 mg/kg	11.2 mg/kg	3 mg/kg	> 50 mg/kg	> 8 mg/kg	> 10 mg/kg	1.2 mg/kg	> 50 mg/kg	0.39 µg/mL (≈ 1.01 µM)	12.5 µg/mL (≈ 32.4 µM)	1.56 µg/mL (≈ 4.05 µM)	0.78 µg/mL (≈ 2.02 µM)	0.02 µg/mL (≈ 0.0519 µM)	0.1 µg/mL (≈ 0.259 µM)		
Cc1c(N2C[C@@H]3CCCC[C@]3(CN)C2)c(F)cn2c(=O)c(C(=O)O)cc(C3CC3)c12	0.02 µg/mL (≈ 0.0484 µM)	1.56 µg/mL (≈ 3.77 µM)	> 32 mg/kg	17.7 mg/kg	1.8 mg/kg			> 20 mg/kg	> 5 mg/kg	> 50 mg/kg	3.1 µg/mL (≈ 7.5 µM)	50 µg/mL (≈ 121 µM)	3.1 µg/mL (≈ 7.5 µM)	0.2 µg/mL (≈ 0.484 µM)	0.002 µg/mL (≈ 0.00484 µM)	0.02 µg/mL (≈ 0.0484 µM)		
Cc1c(N2CCCC(NC3CC3)C2)c(F)cn2c(=O)c(C(=O)O)cc(C3CC3)c12 (centres undefined)	0.05 µg/mL (≈ 0.125 µM)	0.2 µg/mL (≈ 0.501 µM)	> 32 mg/kg	2.1 mg/kg		2.5 mg/kg	1 mg/kg	8 mg/kg	2.8 mg/kg	> 50 mg/kg	0.39 µg/mL (≈ 0.976 µM)	25 µg/mL (≈ 62.6 µM)	3.1 µg/mL (≈ 7.76 µM)	1.56 µg/mL (≈ 3.91 µM)	0.01 µg/mL (≈ 0.025 µM)	0.05 µg/mL (≈ 0.125 µM)	0.4 mg/kg	
Cc1c(N2CC[C@H](C)[C@@H](N)C2)c(F)cn2c(=O)c(C(=O)O)cc(C3CC3)c12	0.05 µg/mL (≈ 0.134 µM)	0.39 µg/mL (≈ 1.04 µM)		1.9 mg/kg	0.5 mg/kg				1.7 mg/kg		0.39 µg/mL (≈ 1.04 µM)		3.1 µg/mL (≈ 8.3 µM)	0.39 µg/mL (≈ 1.04 µM)	0.01 µg/mL (≈ 0.0268 µM)	0.02 µg/mL (≈ 0.0536 µM)		2.3 mg/kg
Cc1c(N2CC[C@@H]3[C@H](N)[C@@H]3C2)c(F)cn2c(=O)c(C(=O)O)cc(C3CC3)c12	0.05 µg/mL (≈ 0.135 µM)	0.2 µg/mL (≈ 0.538 µM)		4.1 mg/kg				5 mg/kg	0.9 mg/kg		0.39 µg/mL (≈ 1.05 µM)	6.2 µg/mL (≈ 16.7 µM)	3.1 µg/mL (≈ 8.35 µM)	1.56 µg/mL (≈ 4.2 µM)	0.02 µg/mL (≈ 0.0538 µM)	0.05 µg/mL (≈ 0.135 µM)	1.2 mg/kg	
